High-throughput results as filed in PubChem.
An excerpt weighted towards active compounds, which were near 3.8% of everything screened.
MC4R ag barr: activates human MC4R beta-arrestin recruitment; hit rate 0.98% among 360,000; P32245; activation, % at 8.9 µM; AID 540308; U2OS MC4R beta-arrestin complementation, luminescence; percent of melanotan II response, DMSO zero;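 active means activation above a per-plate cutoff, the mean activation of sample wells on that plate plus 3 SD, cut at about 8% in these data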
Target sequence (P32245 whole entry, looked up): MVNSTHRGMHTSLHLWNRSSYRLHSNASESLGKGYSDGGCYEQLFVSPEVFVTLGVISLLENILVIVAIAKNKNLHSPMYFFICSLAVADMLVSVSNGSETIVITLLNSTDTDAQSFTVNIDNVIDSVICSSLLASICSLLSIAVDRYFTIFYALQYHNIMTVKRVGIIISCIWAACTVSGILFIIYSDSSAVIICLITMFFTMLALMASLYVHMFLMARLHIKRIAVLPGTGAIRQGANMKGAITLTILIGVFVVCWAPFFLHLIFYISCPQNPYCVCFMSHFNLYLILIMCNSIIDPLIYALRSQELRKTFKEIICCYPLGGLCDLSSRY
ANO1 activ: activates or potentiates the mouse TMEM16A chloride channel; Q8BHY3; HEK293 TMEM16A/YFP-H148Q/I152L, iodide quench fluorescence; stronger effect = lower value; B-score at 10 µM; hit rate 0.3% among 340,000;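 active means fluorescence-ratio B-score plate-corrected deviation score at least 3 library SD below zero, with starting fluorescence score within 5 deviations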;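 further: channel opened by trigger with iodide after compound preincubation; score built on the fluorescence ratio of max minus min over baseline; more negative score means more quench and so TMEM16A activation or potentiation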
CSC inhib: cancer stem cell inhibition | cancer stem cell-like cells viability, luminescence | inhibition, % at 7.5 µM | hit rate 1.1% among 300,000; in the data active means inhibition above about 75%; tested in HMLE shEcad cells
Beta apoptosis: beta cell apoptosis inhibition; hit rate 0.8% among 300,000; protection from apoptosis, % (test concentration not listed); INS-1E cytokine-induced death, ATP luminescence, 48 h; percent of positive-control rescue, neutral wells zero;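 active means Every replicate reaches about 75%, or at least half do and their mean reaches it too, limit read from the data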;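 further: 0% = cytokine-treated negative control wells and 100% = positive control rescue; higher means more ATP so stronger rescue from cytokine killing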
MC4R antagonist: human MC4R antagonism in cAMP assay; P32245; MC4R-expressing cells, MTII-stimulated cAMP, LANCE TR-FRET; inhibition, % at 6.5 µM; hit rate 0.48% among 360,000; AID 540295;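 active means inhibition above its plate's cutoff, the mean of tested wells on that plate plus 3 SD, cut at about 29% in these data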;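 further: 0% = Melanotan II alone and 100% = Melanotan II plus saturating MCL0020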
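Assay system: U2OS cells stably expressing human melanocortin 4 receptor (MC4R) / Dosing: 6.5 µM / Timing: compound 30 min, challenge 1 h, detection 1 h / Measured by: Eu-cAMP/anti-cAMP TR-FRET, emission 671 nm / Replicates: singlicate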
TMEM16A inh: blocks the mouse calcium-activated chloride channel TMEM16A; normalized B-score (activity score, 25-100; higher = stronger inhibition) at 10 µM; hit rate 1.2% among 310,000; AID 588511; HEK293 TMEM16A/YFP iodide influx fluorescence, ionomycin;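 active means ratio plate-corrected score three or more library SD toward inhibition, starting fluorescence score within five deviations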;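 further: score derived from kinetic fluorescence span divided by baseline fluorescence per well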
Numbers without * were called inactive; i = inactive; . = no result shown.

SMILES	MC4R ag barr	ANO1 activ	CSC inhib	Beta apoptosis	MC4R antagonist	TMEM16A inh
Cc1nn(-c2ccc(C(F)(F)F)cn2)c(C)c1Oc1ccccc1O	-1	-34*	-10	-7	1	i
Cc1cncc(NCc2ccc3c(c2)OCO3)n1	1	.	.	.	7	.
Cn1nnnc1Sc1ncnc2scc(-c3cccc4c3sc3ccccc34)c12	-2	i	111*	3	-18	.
O=C1C=C(c2ccc(Cl)c(C(F)(F)F)c2)C[C@@H](c2ccc3c(c2)OCO3)C1	0	i	110*	-3	-6	.
COc1ccc(-c2nc3ccc(Cl)cn3c2NC2CCCCC2)cc1SC1CCCCC1	-1	i	.	.	-5	.
O=C(CCN1CCN(c2ccccc2)CC1)Nc1cccc(Br)c1	8.6*	i	13	-8	10	i
COc1ccc2cc(C(=O)N/N=C/c3sc4ccccc4c3O)ccc2c1	-3	i	147*	92*	-6	i
Clc1ccc2c(N/N=C/c3cccc(Br)c3)ccnc2c1	0	i	80*	81*	6	i
O=C(Nc1ccccc1)C1=C[C@@H](c2csc3ccccc23)C[C@@H](OCc2ccc(CO)cc2)O1	0	i	86*	14	4	i
CC(C)(C)C1COc2ccccc2N1C(=O)c1ccccc1Cl (stereo unspecified)	8	-15*	10	2	16	i
NS(=O)(=O)c1ccc(N2N=C(c3ccccc3)CC2c2ccccc2)cc1 (stereo unspecified)	0	i	42	6	6	i
Cc1ccc(S(=O)(=O)NCC(=O)OC(C)C(=O)c2ccccc2)cc1 (stereo unspecified)	0	i	-11	-2	22	i
NS(=O)(=O)c1ccc(N/N=C/c2cn(-c3ccccc3)nc2-c2cccs2)cc1	1	i	81*	2	19	i
O=C(Nc1ccc(NC(=O)c2ccc(Cl)cc2Cl)cc1)c1cccs1	3	i	2	3	0	i
CC(=O)Nc1ccc(NC(=O)c2ccc(Cl)c(S(=O)(=O)N3CCc4ccccc43)c2)cc1	4	i	.	.	16	.
O=C1c2ccccc2C(Nc2ccc(F)c(Cl)c2)N1Cc1ccco1 (stereo unspecified)	4	-22*	0	-2	7	i
Cc1cc(NC(=O)Nc2ccccc2F)ccc1Br	8.7*	i	20	4	3	i
CCOc1ccc(CCNC(=O)Cn2ncn3nc(-c4ccc(OC)cc4)cc3c2=O)cc1OCC	0	i	-6	.	3	i
CCN(CC)S(=O)(=O)c1ccc2c(c1)C(=NO)c1cc(S(=O)(=O)N(CC)CC)ccc1-2	-1	i	85*	22	20	i
O=C1C2C(C(=O)N1/N=C/c1ccc([N+](=O)[O-])o1)C1C=CC2C12CC2 (stereo unspecified)	-2	i	-3	-5	26	i
CCOC(=O)N1CCN(Cc2ccc(O)c3ncccc23)CC1	.	.	46	-1	.	i
O=C(Nc1ccc(N2CCCCC2)cc1)c1cccnc1	-2	i	-1	4	-7	i
COCC(C)NC(=O)COCc1cc(-c2ccc3c(c2)OCO3)on1 (stereo unspecified)	1	i	-29	-1	17	i
CCn1cc(CN2CCC(n3nccc3NC(=O)c3ccc(OC)cc3)CC2)cn1	2	i	13	-6	2	i
COc1cc(OC)cc(-c2sc3ccc(OC)cc3c2-c2ccc(OCCN3CCOCC3)cc2)c1	-1	i	.	.	12	.
SMILES	MC4R ag barr	ANO1 activ	CSC inhib	Beta apoptosis	MC4R antagonist	TMEM16A inh
Cc1c(Cl)cccc1NC(=O)Cn1nnc(C(=O)NCc2cccs2)c1N	6	i	-4	-2	-9	i
CC(C)(C)OC(=O)NCc1ccc(NC(=O)c2nc[nH]c2C(=O)NCCCCNC(=O)c2[nH]cnc2C(=O)Nc2ccc(CNC(=O)OC(C)(C)C)cc2)cc1	-1	i	120*	71	15	.
CCC(C)NC(=O)c1c(N)n(/N=C/c2ccccn2)c2nc3ccccc3nc12 (stereo unspecified)	5	i	.	7	5	i
Cc1cccc(Cn2nnc3c2C(=O)c2ccccc2C3=O)c1	1	i	-14	110*	0	i
CN(C)S(=O)(=O)c1ccc2nc(NC(=O)c3cccnc3)sc2c1	-1	i	-12	-4	5	i
CCCCc1nnc2c(N(C)S(=O)(=O)c3ccccc3)nc3ccccc3n12	-2	i	1	-2	-6	i
C/C(=N\NC(=O)c1cccc(Br)c1)c1ccccn1	-3	i	139*	105*	14	i
CC(C)(C)CC(=O)Nc1nnc(C(F)(F)F)s1	-1	i	-1	3	4	i
O=S(=O)(c1ccc2c(c1)C(=NO)c1cc(S(=O)(=O)N3CCCCC3)ccc1-2)N1CCCCC1	-2	i	122*	106*	26	i
O=C(Cc1ccc(Cl)cc1)Nc1ncc([N+](=O)[O-])s1	0	-42*	.	.	-1	.
COc1ccc(CNC(=O)CN(C(=O)c2snc(C(N)=O)c2N)c2ccc(OC)c(OC)c2)cc1	1	i	-4	-12	6	i
Cc1ccc(C(=O)c2sc(Nc3ccccc3)c(C#N)c2N)cc1	1	i	45	4	-1	i
O=C1/C(=C\c2ccc(O)c(O)c2)SC(=S)N1Cc1ccccc1	-4	i	104*	-1	-8	i
O=C(O)COc1ccccc1C(Nc1ccccn1)c1cc(Cl)c2cccnc2c1O (stereo unspecified)	-2	i	19	-8	-2	i
COc1ccc(Cc2nc(-c3ccc(NC(=O)c4cccnc4)cc3)no2)cc1	-1	i	13	107*	2	i
FC(F)(F)c1cnc(NNC(=S)Nc2ccc(Cl)cc2)c(Cl)c1	0	i	59	93*	23	25*
Cc1c(C(=O)N(Cc2ccccc2)C(C)C)oc2ccc(S(=O)(=O)N3CCOCC3)cc12	0	i	7	90*	8	i
Cc1ccc(NC(=S)NC(=O)c2ccc(F)cc2)cc1S(=O)(=O)Nc1ccccc1Cl	1	i	79*	0	4	i
COc1ccc(NC(=O)/C(C#N)=C\c2ccc(Br)o2)cc1	3	i	-5	5	1	i
COc1ccc2ccccc2c1-c1sc(Nc2ccccc2)n[n+]1-c1ccc(F)cc1	12*	i	52	38	-4	100*
